In one data set the target is T1, rat mPGES-1 (Rattus norvegicus, UniProt Q9JHF3).
T1 sequence (Q9JHF3 1-153): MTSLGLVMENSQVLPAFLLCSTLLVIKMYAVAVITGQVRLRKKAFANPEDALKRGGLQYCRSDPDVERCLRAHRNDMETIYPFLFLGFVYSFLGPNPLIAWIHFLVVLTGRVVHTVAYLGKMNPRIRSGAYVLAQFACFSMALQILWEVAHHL
Description: Cell-free mPGES-1 assay. Format: biochemical. To be noted: IC50 mPGES-1, cell-free.

The target of another data set is T2, mouse 5-LOX (Mus musculus, UniProt P48999).
T2 sequence (P48999 1-674): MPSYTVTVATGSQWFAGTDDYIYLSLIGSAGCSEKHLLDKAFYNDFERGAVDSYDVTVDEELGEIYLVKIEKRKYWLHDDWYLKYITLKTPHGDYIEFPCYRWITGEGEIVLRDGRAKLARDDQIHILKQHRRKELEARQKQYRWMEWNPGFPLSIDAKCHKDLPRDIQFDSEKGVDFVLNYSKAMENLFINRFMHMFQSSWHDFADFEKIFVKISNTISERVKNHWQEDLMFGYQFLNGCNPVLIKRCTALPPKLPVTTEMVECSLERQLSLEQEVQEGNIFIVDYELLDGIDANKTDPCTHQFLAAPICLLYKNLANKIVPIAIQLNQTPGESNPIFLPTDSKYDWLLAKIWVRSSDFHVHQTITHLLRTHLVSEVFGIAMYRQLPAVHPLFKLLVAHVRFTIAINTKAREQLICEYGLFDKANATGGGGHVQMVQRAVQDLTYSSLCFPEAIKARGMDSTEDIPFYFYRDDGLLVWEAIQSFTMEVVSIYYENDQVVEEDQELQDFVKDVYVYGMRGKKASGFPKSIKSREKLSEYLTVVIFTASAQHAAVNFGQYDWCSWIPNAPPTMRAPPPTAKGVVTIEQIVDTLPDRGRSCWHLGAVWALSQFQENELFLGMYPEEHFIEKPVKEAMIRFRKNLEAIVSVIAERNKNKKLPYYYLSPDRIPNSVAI
Description: Cell-free fluorometric 5-LOX assay. Format: biochemical.

A further data set concerns the target T3, rat COX-1 (Rattus norvegicus, UniProt Q63921).
T3 sequence (Q63921 27-602): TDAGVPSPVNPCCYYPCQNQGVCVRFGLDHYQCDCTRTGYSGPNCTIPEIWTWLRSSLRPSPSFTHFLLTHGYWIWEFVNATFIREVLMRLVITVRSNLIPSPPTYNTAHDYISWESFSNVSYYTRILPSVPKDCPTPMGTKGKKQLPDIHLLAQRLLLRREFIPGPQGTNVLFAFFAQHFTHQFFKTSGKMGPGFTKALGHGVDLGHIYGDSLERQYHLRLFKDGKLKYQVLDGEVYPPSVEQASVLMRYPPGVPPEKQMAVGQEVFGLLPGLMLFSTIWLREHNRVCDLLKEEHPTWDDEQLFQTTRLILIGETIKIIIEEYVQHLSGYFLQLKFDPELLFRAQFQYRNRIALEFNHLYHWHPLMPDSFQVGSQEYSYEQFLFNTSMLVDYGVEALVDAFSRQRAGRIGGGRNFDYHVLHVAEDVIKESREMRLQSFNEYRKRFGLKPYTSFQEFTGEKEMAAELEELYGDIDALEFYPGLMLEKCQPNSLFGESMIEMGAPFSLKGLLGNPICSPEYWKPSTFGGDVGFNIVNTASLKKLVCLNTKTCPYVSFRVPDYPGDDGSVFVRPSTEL
Description: Cell-free fluorometric COX-1 assay. In kind it is biochemical.

In the next data set the target is T4, rat COX-2 (Rattus norvegicus, UniProt P35355).
T4 sequence (P35355 18-604): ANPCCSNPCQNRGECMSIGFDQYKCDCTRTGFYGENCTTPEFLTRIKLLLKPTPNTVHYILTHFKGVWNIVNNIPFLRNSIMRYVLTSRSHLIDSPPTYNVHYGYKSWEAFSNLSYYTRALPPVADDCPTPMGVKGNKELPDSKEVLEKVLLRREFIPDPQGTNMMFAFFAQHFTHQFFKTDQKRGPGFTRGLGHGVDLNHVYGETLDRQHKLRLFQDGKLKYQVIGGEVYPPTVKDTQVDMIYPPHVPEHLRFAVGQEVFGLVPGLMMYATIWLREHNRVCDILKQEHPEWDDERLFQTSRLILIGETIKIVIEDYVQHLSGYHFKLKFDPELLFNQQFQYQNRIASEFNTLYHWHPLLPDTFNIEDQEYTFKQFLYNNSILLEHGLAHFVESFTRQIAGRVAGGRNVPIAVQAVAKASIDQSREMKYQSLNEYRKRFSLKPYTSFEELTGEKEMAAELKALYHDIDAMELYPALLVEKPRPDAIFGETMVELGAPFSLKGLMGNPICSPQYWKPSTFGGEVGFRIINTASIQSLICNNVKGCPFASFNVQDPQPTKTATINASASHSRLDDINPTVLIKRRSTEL
Description: Cell-free fluorometric COX-2 assay. In kind it is biochemical.

Data set [1] deals with PGI2 production in LPS-stimulated macrophages of humans, mice, and rats. Description: PGI2 production in LPS-stimulated macrophages, range over species. Format: cell-based. To be noted: Macrophage. The essentials:
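Human macrophages derived from THP-1 monocytes with PMA. Rat/mouse peritoneal macrophages collected by lavage with ice-cold DMEM, selected by glass adherence (1 h, 37°C), Trypan-blue checked. Cells in DMEM+10% FBS at 10,000 (96-well) or 40,000 (24-well) per well, given non-toxic compound doses, then LPS 10 µg/mL for 24 h. PGE2, PGI2 and LTB4 measured in supernatant. IC50 by four-parameter nonlinear regression.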

Data set [2] relates to carrageenan-induced hind paw edema of rats. Description: Carrageenan-induced rat paw edema model. In kind it is in vivo, rat (male Fischer F344). The following applies: for TXB2 levels in paw exudates / LTB4 levels in paw exudates / PGE2 levels in paw exudates / PGI2 levels in paw exudates: 400 ppm; for edema inhibition (maximum): 400 ppm in diet (oral), 3 hours after carrageenan injection; for LTB4 levels in paw exudates / PGE2 levels in paw exudates / PGI2 levels in paw exudates: compared to control (vehicle). The essentials: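 Male F344 rats (350–400 g) fed AIN-76A diet, either control or with compound or reference inhibitor at 400 ppm; separate saline group. 0.1 mL 1% λ-carrageenan in saline injected subplantar into left hind paw, saline into right. Dorsiventral paw thickness by digital caliper before and 1–6 h after injection; % edema inhibition. Paw exudate PGE2, LTB4, TXB2 and PGI2 measured by ELISA. Stomach and organs examined for ulcers.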

Setting [3] is: cell-free, rat, up to the tested range of 1 mM.

Entries after “also recorded” stand apart in the source; their conditions may differ. Where two headings read alike, the source gives them in different places. A value given as a limit tells only on which side of the number the result lay.

From article PMC7781011 (Journal of Inflammation Research, 2020) come the findings set out here.

One may read the IC50 as the midpoint of a concentration-inhibition curve.

For `CC1(C)Cc2c(-c3ccccc3)c(-c3ccc(Cl)cc3)c(CC(=O)NCC(=O)O)n2C1` [LFA-9, 2-[[2-[2-(4-chlorophenyl)-6,6-dimethyl-1-phenyl-5,7-dihydropyrrolizin-3-yl]acetyl]amino]acetic acid], on rat mPGES-1, the half-maximal inhibitory concentration (IC50) is 1.4 µM. Inhibition against mouse 5-LOX was half-maximal at 2.64 µM (IC50). In addition, at rat COX-1 (setting [3]), the “inhibition of COX-1 activity” value was “did not show inhibition”. Moreover, on rat COX-2 (setting [3]), the “inhibition of COX-2 activity” value is recorded as “did not show inhibition”. For the same compound, the half-inhibitory concentration (IC50) in data set [1] (read-out: IC50 PGI2 production) was over 100 µM. For the same compound, in data set [2], the “TXB2 levels in paw exudates” value was “maintained homeostasis”, the “edema inhibition (maximum)” value was 70.4%, the “LTB4 levels in paw exudates” value was “reduced” and the “PGE2 levels in paw exudates” value is listed as “reduced”. Further, the “PGI2 levels in paw exudates” value in data set [2] is “spared”. For the same compound, in data set [2] (400 ppm in diet), the “gastrointestinal (and other) toxicity” value was “did not show any gastrointestinal toxicity; also recorded: did not show any gastrointestinal and any other toxicities”.
Turning to `CC1(C)Cc2c(-c3ccccc3)c(-c3ccc(Cl)cc3)c(CC(=O)O)n2C1` [Licofelone, reference compound], the IC50 on rat mPGES-1 was found to be 12.3 µM. This compound came in with a concentration for half-maximal inhibition (IC50) on mouse 5-LOX of 2.34 µM. At rat COX-1, this compound yielded a concentration for half-maximal inhibition (IC50) of 1.81 µM. On rat COX-2, this compound returned a half-inhibitory concentration (IC50) of 3.26 µM. Besides, the IC50 in data set [1] (read-out: IC50 range PGI2 production) fell in the range of 0.85 to 0.91 µM. In data set [2], the “TXB2 levels in paw exudates” value was “reduced”, the “edema inhibition (maximum)” value stood at 61.7%, the “LTB4 levels in paw exudates” value was “reduced” and the “PGE2 levels in paw exudates” value was “reduced”. The “PGI2 levels in paw exudates” value in data set [2] was “reduced”.
